Source: ChEMBL document CHEMBL1649383, “Mode of action of epoxyphomalins A and B and characterization of related metabolites from the marine-derived fungus Paraconiothyrium sp” (J Nat Prod, 2010)
In brackets after ≈: the same amount, converted by molar mass.

How the values were obtained:
PANC-1 [1] = test: Cytotoxicity against human PANC1 cells; type: functional, cell-based
How it was run: (§1)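 Monolayer cell survival and proliferation assay run across a panel of 36 human tumor cell lines, with IC50 determined from the resulting growth data.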

[2] = Cytotoxicity against human OVXF 1619L cells at 0.01 ug/ml relative to control; type: functional
[3] = Cytotoxicity against human PAXF 1657L cells at 0.01 ug/ml relative to control; type: functional
[4] = Cytotoxicity against human MEXF 514L cells at 0.01 ug/ml relative to control; type: functional
[5] = Cytotoxicity against human OVXF 899L cells at 0.001 ug/ml relative to control; type: functional
MCF7 = test: Cytotoxicity against human MCF7 cells at 0.01 ug/ml relative to control; type: functional
[6] = Cytotoxicity against human PAXF 1657L cells; type: functional, cell-based; how it was run: as §1
DU-145 = test: Cytotoxicity against human DU145 cells at 0.001 ug/ml relative to control; type: functional
[7] = Cytotoxicity against human RXF 393NL cells at 0.1 ug/ml relative to control; type: functional
[8] = Cytotoxicity against human LXFA 629L cells at 0.1 ug/ml relative to control; type: functional
[9] = Cytotoxicity against human LXFL 529L cells at 10 ug/ml relative to control; type: functional
[10] = Cytotoxicity against human RXF 1781L cells at 0.001 ug/ml relative to control; type: functional
[11] = Cytotoxicity against human OVXF 899L cells at 0.1 ug/ml relative to control; type: functional
[12] = Cytotoxicity against human RXF 486L cells at 1 ug/ml relative to control; type: functional
[13] = Cytotoxicity against human MEXF 394NL cells at 10 ug/ml relative to control; type: functional
[14] = Cytotoxicity against human PC3M cells at 1 ug/ml relative to control; type: functional, PC-3M
[15] = Cytotoxicity against human OVXF 1619L cells at 0.1 ug/ml relative to control; type: functional
[16] = Cytotoxicity against human LXFL 1121L cells at 10 ug/ml relative to control; type: functional
[17] = Cytotoxicity against human OVXF 1619L cells at 1 ug/ml relative to control; type: functional
[18] = Cytotoxicity against human PXF 1752L cells at 1 ug/ml relative to control; type: functional
[19] = Cytotoxicity against human MEXF 394NL cells; type: functional, cell-based; how it was run: as §1
[20] = Cytotoxicity against human BXF 1218L cells at 0.001 ug/ml relative to control; type: functional
[21] = Cytotoxicity against human MEXF 514L cells at 0.001 ug/ml relative to control; type: functional
[22] = Cytotoxicity against human MEXF 394NL cells at 0.01 ug/ml relative to control; type: functional
[23] = Cytotoxicity against human GXF251L cells at 10 ug/ml relative to control; type: functional
[24] = Cytotoxicity against human LXFL 529L cells; type: functional, cell-based
How it was run: (§2)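 Monolayer cell survival and proliferation assay run across a panel of 36 human tumour cell lines; IC50 values determined.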

[25] = Cytotoxicity against human LXFA 526L cells at 10 ug/ml relative to control; type: functional
HCT-116 [26] = test: Cytotoxicity against human HCT116 cells; type: functional, cell-based
How it was run: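 Monolayer cell survival and proliferation assay, run within a panel of 36 human tumor cell lines; IC50 determined per cell line.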

[27] = Cytotoxicity against human MAXF 401NL cells at 1 ug/ml relative to control; type: functional
[28] = Cytotoxicity against human RXF 486L cells at 0.001 ug/ml relative to control; type: functional
[29] = Cytotoxicity against human CNXF 498NL cells at 1 ug/ml relative to control; type: functional
[30] = Cytotoxicity against human LXFL 529L cells at 1 ug/ml relative to control; type: functional
HCT-116 [31] = test: Cytotoxicity against human HCT116 cells at 0.01 ug/ml relative to control; type: functional
[32] = Cytotoxicity against human MEXF 394NL cells at 1 ug/ml relative to control; type: functional
HCT-116 [33] = test: Cytotoxicity against human HCT116 cells at 10 ug/ml relative to control; type: functional
[34] = Cytotoxicity against human LXFA 526L cells; type: functional, cell-based; how it was run: as §2
PANC-1 [35] = test: Cytotoxicity against human PANC1 cells at 0.01 ug/ml relative to control; type: functional
[36] = Cytotoxicity against human LXFL 529L cells at 0.01 ug/ml relative to control; type: functional
[37] = Cytotoxicity against human LXFA 526L cells at 1 ug/ml relative to control; type: functional
[38] = Cytotoxicity against human HNXF 536L cells at 10 ug/ml relative to control; type: functional
OVCAR-3 = test: Cytotoxicity against human OVCAR3 cells; type: functional, cell-based; how it was run: as §1
[39] = Cytotoxicity against human RXF 393NL cells at 10 ug/ml relative to control; type: functional
NCI-H460 = test: Cytotoxicity against human H460 cells at 0.001 ug/ml relative to control; type: functional
[40] = Cytotoxicity against human MAXF 401NL cells at 10 ug/ml relative to control; type: functional
[41] = Cytotoxicity against human UXF 1138L cells; type: functional, cell-based; how it was run: as §1
[42] = Cytotoxicity against human MEXF 276L cells at 10 ug/ml relative to control; type: functional, MEXF276L
[43] = Cytotoxicity against human LXFA 629L cells at 0.01 ug/ml relative to control; type: functional
[44] = Cytotoxicity against human MEXF 276L cells at 1 ug/ml relative to control; type: functional, MEXF276L
[45] = Cytotoxicity against human OVXF 1619L cells at 10 ug/ml relative to control; type: functional
LNCaP = test: Cytotoxicity against human LNCAP cells at 0.01 ug/ml relative to control; type: functional
[46] = Cytotoxicity against human MEXF 462NL cells; type: functional, cell-based; how it was run: as §1
[47] = Cytotoxicity against human MEXF 394NL cells at 0.001 ug/ml relative to control; type: functional
[48] = Cytotoxicity against human PXF 1752L cells at 0.1 ug/ml relative to control; type: functional
HCT-116 [49] = test: Cytotoxicity against human HCT116 cells at 0.1 ug/ml relative to control; type: functional
[50] = Cytotoxicity against human HNXF 536L cells at 0.001 ug/ml relative to control; type: functional

With `C=C1[C@@H](O)[C@H]2O[C@@]2(C[C@H]2C(C)=CC[C@H]3C(C)(C)CCC[C@]23C)[C@@H](O)[C@H]1O` [EPOXYPHOLAMIN D] the IC50 (PANC-1 [1]) was 5.43 µM, the IC70 (PANC-1 [1]) was 4.2 µg/mL (≈ 11.6 µM) and the IC90 (PANC-1 [1]) was 8.93 µg/mL (≈ 24.6 µM). The Activity [2] was 106%, the Activity [3] was 103% and the Activity [4] was 123%. It also gave an Activity [5] of 103%, an Activity (MCF7) of 102% and an IC50 [6] of 6.32 µM. The IC70 [6] was 4.7 µg/mL (≈ 13 µM), the IC90 [6] was 9.65 µg/mL (≈ 26.6 µM) and the Activity (DU-145) was 91%. The Activity [7] was 134%, the Activity [8] was 81% and the Activity [9] was 14%. For the same molecule, the Activity [10] was 98%, the Activity [11] was 97% and the Activity [12] was 82%. The Activity [13] was 6%, the Activity [14] was 18% and the Activity [15] was 81%. It also gave an Activity [16] of 5%, an Activity [17] of 103% and an Activity [18] of 46%. For the same molecule, the IC50 [19] was 6.76 µM, the IC70 [19] was 4.64 µg/mL (≈ 12.8 µM) and the IC90 [19] was 8.8 µg/mL (≈ 24.3 µM). It also gave an Activity [20] of 106%, an Activity [21] of 119% and an Activity [22] of 85%. The Activity [23] was 16%, the IC50 [24] was 8.58 µM and the IC70 [24] was 5.95 µg/mL (≈ 16.4 µM). For the same molecule, the IC90 [24] was 11.4 µg/mL (≈ 31.4 µM), the Activity [25] was 19% and the IC50 (HCT-116 [26]) was 7.7 µM. The IC70 (HCT-116 [26]) was 4.86 µg/mL (≈ 13.4 µM), the IC90 (HCT-116 [26]) was 8.47 µg/mL (≈ 23.4 µM) and the Activity [27] was 48%. It also gave an Activity [28] of 95%, an Activity [29] of 55% and an Activity [30] of 85%. The Activity (HCT-116 [31]) was 97%, the Activity [32] was 78% and the Activity (HCT-116 [33]) was 4%. For the same molecule, the IC50 [34] was 13.5 µM, the IC70 [34] was 7.76 µg/mL (≈ 21.4 µM) and the IC90 [34] was 12.3 µg/mL (≈ 33.9 µM). The Activity (PANC-1 [35]) was 92%, the Activity [36] was 99% and the Activity [37] was 119%. The Activity [38] was 5%, the IC50 (OVCAR-3) was 1.96 µM and the IC70 (OVCAR-3) was 2.71 µg/mL (≈ 7.48 µM). The IC90 (OVCAR-3) was 12.6 µg/mL (≈ 34.7 µM), the Activity [39] was 10% and the Activity (NCI-H460) was 107%. The Activity [40] was 12%, the IC50 [41] was 6.15 µM and the IC70 [41] was 4.64 µg/mL (≈ 12.8 µM). For the same molecule, the IC90 [41] was 9.64 µg/mL (≈ 26.6 µM), the Activity [42] was 20% and the Activity [43] was 87%. For the same molecule, the Activity [44] was 59%, the Activity [45] was 10% and the Activity (LNCaP) was 111%. For the same molecule, the IC50 [46] was 5.79 µM, the IC70 [46] was 4.77 µg/mL (≈ 13.2 µM) and the IC90 [46] was 10.9 µg/mL (≈ 30 µM). The Activity [47] was 97%, the Activity [48] was 95% and the Activity (HCT-116 [49]) was 108%. It also gave an Activity [50] of 79%.
